Source: ChEMBL document CHEMBL1671628, “Cell density and cell aging as factors modulating antifungal resistance of Candida albicans biofilms” (2008)
≈ marks a conversion by molar mass, not a printed value.

How the values were obtained:
Candida albicans [1] = test: Antifungal activity against 10^7 cells/ml Candida albicans ATCC 90028 planktonic cells by XTT reduction assay; format: functional
How it was run: (§1)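 High-density planktonic suspensions (10^7 or 10^8 cells/ml) added to serially double-diluted drugs as in the NCCLS setup, run in parallel in RPMI 1640 + 2% glucose and YNB + 100 mM glucose. Viability read by XTT (1 mg/ml) with menadione (0.4 mM stock, 5:1), 3 h dark at 37°C, A490 minus blank wells. MIC50 = lowest concentration giving 50% reduction versus drug-free control.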

Candida albicans [2] = test: Antifungal activity against 10^7 cells/ml wild-type Candida albicans BF-1 planktonic cells by XTT reduction assay; format: functional; how it was run: as §1
Candida albicans [3] = test: Antifungal activity against 10^8 cells/ml Candida albicans ATCC 90028 planktonic cells by XTT reduction assay; format: functional; how it was run: as §1
Candida albicans [4] = test: Antifungal activity against 10^8 cells/ml wild-type Candida albicans BF-1 planktonic cells by XTT reduction assay; format: functional
How it was run: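 Planktonic suspensions at 1 × 10^8 cells/ml added to twofold serial drug dilutions in 96-well plates (NCCLS format). Run in parallel in RPMI 1640 + 2% glucose and YNB + 100 mM glucose. Readout by XTT reduction: XTT–menadione in PBS, 3 h at 37°C in the dark, A490 minus blank. MIC50 is 50% reduction vs drug-free control.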

Candida albicans [5] = test: Antifungal activity against 24 hrs cultures of 10^7 cells/ml Candida albicans ATCC 90028 biofilms by XTT reduction assay; format: functional; details: ATCC 90028, 24 h
How it was run: (§2)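 Washed late-exponential cells at 1 × 10^7 cells/ml in YNB + 100 mM glucose were adhered 1.5 h at 37°C with shaking at 75 rpm, washed, then grown 24 or 48 h at 37°C, 75 rpm. Biofilms were washed and exposed 24 or 48 h at 37°C to twofold dilutions in RPMI + 2% glucose. Read by XTT at A490. MIC50 is 50% reduction vs drug-free control. Three experiments, four replicates.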

Candida albicans [6] = test: Antifungal activity against 24 hrs cultures of 10^7 cells/ml wild-type Candida albicans BF-1 biofilms by XTT reduction assay; format: functional; details: BF-1, 24 h; how it was run: as §2
Candida albicans [7] = test: Antifungal activity against 10^3 cells/ml Candida albicans SC5314 by NCCLS method; format: functional
How it was run: (§3)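 Planktonic broth microdilution per NCCLS (CLSI): inoculum from 24-h SDA cultures adjusted to 0.5 McFarland at 520 nm, diluted in RPMI 1640 to about 0.5 × 10^3 to 2.5 × 10^3 cells/ml. Cells exposed to twofold drug dilutions, incubated 35°C for 48 h, then MIC read. Three separate occasions.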

Candida albicans [8] = test: Antifungal activity against 10^8 cells/ml Candida albicans SC5314 planktonic cells by XTT reduction assay; format: functional; how it was run: as §1
Candida albicans [9] = test: Antifungal activity against 24 hrs cultures of 10^7 cells/ml Candida albicans SC5314 biofilms by XTT reduction assay; format: functional; details: SC5314, 24 h; how it was run: as §2
Candida albicans [10] = test: Antifungal activity against 24 hrs cultures of 10^7 cells/ml Candida albicans ATCC 90028 planktonic cells by XTT reduction method; format: functional; details: ATCC 90028, 24 h
How it was run: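 Standard 1 × 10^7 cells/ml suspension in YNB + 100 mM glucose propagated planktonically 24 h alongside age-matched biofilms, then exposed to twofold drug dilutions. Metabolic activity read by XTT–menadione reduction, 3 h dark, 37°C, A490 background-subtracted. MIC50 is the 50% reduction point versus drug-free control.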

Candida albicans [11] = test: Antifungal activity against 24 hrs cultures of 10^7 cells/ml Candida albicans BF-1 planktonic cells by XTT reduction method; format: functional; details: BF-1, 24 h
How it was run: (§4)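 Age-matched planktonic cultures were grown from the same 1 × 10^7 cells/ml YNB + 100 mM glucose suspension under the biofilm conditions for 24 or 48 h. They were tested against twofold drug dilutions by XTT reduction (3 h at 37°C in the dark, A490 minus blank). MIC50 is 50% reduction vs drug-free control.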

Candida albicans [12] = test: Antifungal activity against 48 hrs cultures of 10^7 cells/ml Candida albicans ATCC 90028 planktonic cells by XTT reduction method; format: functional; details: ATCC 90028, 48 h; how it was run: as §4
Candida albicans [13] = test: Antifungal activity against 48 hrs cultures of 10^7 cells/ml Candida albicans BF-1 planktonic cells by XTT reduction method; format: functional; details: BF-1, 48 h; how it was run: as §4
Candida albicans [14] = test: Antifungal activity against 24 hrs cultures of 10^7 cells/ml Candida albicans ATCC 90028 biofilms by XTT reduction method; format: functional; details: ATCC 90028, 24 h; how it was run: as §2
Candida albicans [15] = test: Antifungal activity against 24 hrs cultures of 10^7 cells/ml Candida albicans BF-1 biofilms by XTT reduction method; format: functional; details: BF-1, 24 h; how it was run: as §2
Candida albicans [16] = test: Antifungal activity against 48 hrs cultures of 10^7 cells/ml Candida albicans ATCC 90028 biofilms by XTT reduction method; format: functional; details: ATCC 90028, 48 h; how it was run: as §2
Candida albicans [17] = test: Antifungal activity against 48 hrs cultures of 10^7 cells/ml Candida albicans BF-1 biofilms by XTT reduction method; format: functional; details: BF-1, 48 h; how it was run: as §2
Candida albicans [18] = test: Antifungal activity against 24 hrs cultures of 10^7 cells/ml biofilm-derived Candida albicans ATCC 90028 planktonic cells hrs by XTT reduction method; format: functional; details: ATCC 90028, 24 h
How it was run: (§5)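 Biofilms grown from 1 × 10^7 cells/ml (YNB + 100 mM glucose, 1.5 h adherence, 37°C, 75 rpm) for 24 or 48 h, washed, scraped and moved to wells of serially double-diluted drugs. Incubated with drug 24 or 48 h, then XTT–menadione read at 490 nm. MIC50 = 50% reduction versus drug-free control.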

Candida albicans [19] = test: Antifungal activity against 24 hrs cultures of 10^7 cells/ml biofilm-derived Candida albicans BF-1 planktonic cells hrs by XTT reduction method; format: functional; details: BF-1, 24 h
How it was run: (§6)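 Biofilms grown 24 or 48 h from 1 × 10^7 cells/ml were washed, scraped and transferred into plates of twofold serially diluted drugs. They were incubated 24 or 48 h. MIC was read by XTT reduction (3 h at 37°C in the dark, A490 minus blank) as 50% reduction vs drug-free control.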

Candida albicans [20] = test: Antifungal activity against 48 hrs cultures of 10^7 cells/ml biofilm-derived Candida albicans ATCC 90028 planktonic cells hrs by XTT reduction method; format: functional; details: ATCC 90028, 48 h; how it was run: as §6
Candida albicans [21] = test: Antifungal activity against 48 hrs cultures of 10^7 cells/ml biofilm-derived Candida albicans BF-1 planktonic cells hrs by XTT reduction method; format: functional; details: BF-1, 48 h; how it was run: as §5
Candida albicans [22] = test: Antifungal activity against 10^3 cells/ml Candida albicans ATCC 90028 by NCCLS method; format: functional; how it was run: as §3
Candida albicans [23] = test: Antifungal activity against 10^3 cells/ml wild-type Candida albicans BF-1 by NCCLS method; format: functional; how it was run: as §3
Candida albicans [24] = test: Antifungal activity against 10^5 cells/ml Candida albicans ATCC 90028 by EUCAST method; format: functional
How it was run: (§7)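 EUCAST AFST planktonic broth microdilution: RPMI 1640 plus 2% glucose, inoculum 0.5 × 10^5 to 2.5 × 10^5 cells/ml, twofold drug dilutions. Performed on three different occasions.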

Candida albicans [25] = test: Antifungal activity against 10^5 cells/ml wild-type Candida albicans BF-1 by EUCAST method; format: functional; how it was run: as §7
Candida albicans [26] = test: Antifungal activity against 48 hrs cultures of 10^8 cells/ml Candida albicans ATCC 90028 biofilms by XTT reduction assay; details: ATCC 90028, 48 h
Candida albicans [27] = test: Antifungal activity against 48 hrs cultures of 10^8 cells/ml wild-type Candida albicans BF-1 biofilms by XTT reduction assay; details: BF-1, 48 h

| SMILES | MIC (Candida albicans [1]) [mg/L] | MIC (Candida albicans [2]) [mg/L] | MIC (Candida albicans [3]) [mg/L] | MIC (Candida albicans [4]) [mg/L] | MIC (Candida albicans [5]) [mg/L] | MIC (Candida albicans [6]) [mg/L] | MIC (Candida albicans [7]) [mg/L] | MIC (Candida albicans [8]) [mg/L] | MIC (Candida albicans [9]) [mg/L] | MIC (Candida albicans [10]) [mg/L] | MIC (Candida albicans [11]) [mg/L] | MIC (Candida albicans [12]) [mg/L] | MIC (Candida albicans [13]) [mg/L] | MIC (Candida albicans [14]) [mg/L] | MIC (Candida albicans [15]) [mg/L] | MIC (Candida albicans [16]) [mg/L] | MIC (Candida albicans [17]) [mg/L] | MIC (Candida albicans [18]) [mg/L] | MIC (Candida albicans [19]) [mg/L] | MIC (Candida albicans [20]) [mg/L] | other results |
| --- | --- | --- | --- | --- | --- | --- | --- | --- | --- | --- | --- | --- | --- | --- | --- | --- | --- | --- | --- | --- | --- |
| C[C@@H]1[C@H](O)[C@@H](C)/C=C/C=C/C=C/C=C/C=C/C=C/C=C/[C@H](O[C@@H]2O[C@H](C)[C@@H](O)[C@H](N)[C@@H]2O)C[C@@H]2O[C@](O)(C[C@@H](O)C[C@@H](O)[C@H](O)CC[C@@H](O)C[C@@H](O)CC(=O)O[C@H]1C)C[C@H](O)[C@H]2C(=O)O [AMPHOTERICIN B] | 0.23 (≈ 0.249 µM) | 0.46 (≈ 0.498 µM) | 0.46 (≈ 0.498 µM) | 0.93 (≈ 1.01 µM) | 15 (≈ 16.2 µM) | 30 (≈ 32.5 µM) | 0.23 (≈ 0.249 µM) | 0.46 (≈ 0.498 µM) | 32 (≈ 34.6 µM) | 0.46 (≈ 0.498 µM) | 0.93 (≈ 1.01 µM) | 0.46 (≈ 0.498 µM) | 0.93 (≈ 1.01 µM) | 16 (≈ 17.3 µM) | 32 (≈ 34.6 µM) | 16 (≈ 17.3 µM) | 32 (≈ 34.6 µM) | 0.46 (≈ 0.498 µM) | 1.87 (≈ 2.02 µM) | 1.87 (≈ 2.02 µM) | MIC (Candida albicans [21]): 3.75 mg/L (≈ 4.06 µM); MIC (Candida albicans [22]): 0.23 mg/L (≈ 0.249 µM); MIC (Candida albicans [23]): 0.23 mg/L (≈ 0.249 µM); MIC (Candida albicans [24]): 0.23 mg/L (≈ 0.249 µM); MIC (Candida albicans [25]): 0.23 mg/L (≈ 0.249 µM); MIC (Candida albicans [26]): 15 mg/L (≈ 16.2 µM); MIC (Candida albicans [27]): 30 mg/L (≈ 32.5 µM) |
| CC[C@H](C)C[C@H](C)CCCCCCCCC(=O)N[C@H]1C[C@@H](O)[C@@H](NCCN)NC(=O)[C@@H]2[C@@H](O)CCN2C(=O)[C@H]([C@H](O)CCN)NC(=O)[C@H]([C@H](O)[C@@H](O)c2ccc(O)cc2)NC(=O)[C@@H]2C[C@@H](O)CN2C(=O)[C@H]([C@@H](C)O)NC1=O [CASPOFUNGIN] | 0.2 (≈ 0.183 µM) | 0.2 (≈ 0.183 µM) | 0.2 (≈ 0.183 µM) | 0.4 (≈ 0.366 µM) | 100 (≈ 91.5 µM) | > 100 | 0.2 (≈ 0.183 µM) | 0.2 (≈ 0.183 µM) | > 100 | 0.2 (≈ 0.183 µM) | 0.4 (≈ 0.366 µM) | 0.4 (≈ 0.366 µM) | 0.4 (≈ 0.366 µM) | 100 (≈ 91.5 µM) | > 100 | 100 (≈ 91.5 µM) | > 100 | 0.2 (≈ 0.183 µM) | 0.4 (≈ 0.366 µM) | 0.4 (≈ 0.366 µM) | MIC (Candida albicans [21]): 0.2 mg/L (≈ 0.183 µM); MIC (Candida albicans [22]): 0.2 mg/L (≈ 0.183 µM); MIC (Candida albicans [23]): 0.2 mg/L (≈ 0.183 µM); MIC (Candida albicans [24]): 0.2 mg/L (≈ 0.183 µM); MIC (Candida albicans [25]): 0.2 mg/L (≈ 0.183 µM); MIC (Candida albicans [26]): 100 mg/L (≈ 91.5 µM); MIC (Candida albicans [27]): > 100 mg/L |
